We go through six compounds from ChEMBL document CHEMBL3588757, “Structure-based design, synthesis and biological testing of piperazine-linked bis-epipodophyllotoxin etoposide analogs” (Bioorg Med Chem, 2015).

Structures are written as SMILES. Activity calls are given as the source filed them. The rule behind the calls is not given here.

In test [1] the test system is K562. Description: Relative resistance, ratio of IC50 for etoposide-resistant human K/VP.5 cells to IC50 for human K562 cells. It is filed as functional.
For test [2], the target named is DNA topoisomerase 2-alpha (Homo sapiens) (UniProt P11388). Description: Inhibition of full-length human recombinant topoisomerase 2-alpha assessed as conversion of […] DNA at 100 uM by ethidium bromide based gel-assay.
Test [3] concerns CHO. Description: Induction of cell cycle arrest in CHO cells assessed as accumulation at G2/M phase at 1 uM by propidium iodide staining based flow cytometry. The note with it: Cricetulus griseus. The class given is functional. A general note: Flow cytometry measures light scatter and fluorescence of single cells or particles in a stream.
For test [4], the system named is K562. Nature of the test: Induction of DNA double strand breaks in human K562 cells assessed as increase in gamma-H2AX level at 25 uM after 4 hrs by chemiluminescence analysis. It is filed as functional, cell-based. Put shortly: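 K562 cells (3.4 × 10^5/mL) exposed 4 h at 37 °C to 25 µM drug or DMSO. Lysed in Tris pH 6.7/SDS buffer; 50 µg protein on 14% SDS-PAGE, PVDF blot. Rabbit anti-γH2AX (1:1000, overnight), GAPDH loading control, HRP secondary. Chemiluminescence imaged by CCD.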

The subject of test [5] is K562. Description: Induction of apoptosis in human K562 cells assessed as increase in caspase 3/7 activity at 1 uM by luminescence analysis. The note with it: TDE = time-dependent effect. It is filed as functional, cell-based. Put shortly: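 K562 cells at 2 × 10^5 cells/mL treated with vehicle or 1 µM compound for 24 or 48 h. Lysates assayed with a luminogenic DEVD-aminoluciferin caspase-3/7 substrate and read by luminescence. Four wells (eight for control); unpaired t-test vs control; repeated on two days.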

The test system of test [6] is K562. Description: Cytotoxicity against human K562 cells assessed as cell growth inhibition after 72 hrs by MTS assay. It is filed as functional, cell-based. The following applies: K562, 72 h. A general note: Formazan colour is commonly taken as a measure of viable cells.
Test [7] relates to K562. Nature of the test: Induction of apoptosis in human K562 cells assessed as increase in proportion of apoptotic and apoptotic/necrotic cells at 1 uM after 24 to 48 hrs by annexin V-FITC/propidium iodide staining based two-color fluorescence flow cytometry. The class given is functional, cell-based. The method in brief: (§1)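 K562 cells (1 × 10^6/mL), untreated or given 1 µM compound (10 µM etoposide control) at 37 °C for 24 h or 48 h. Annexin V-FITC plus propidium iodide two-colour flow cytometry. Cells are scored as viable, apoptotic-only (annexin+/PI−), apoptotic/necrotic (annexin+/PI+) or necrotic.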

Test [8] addresses DNA topoisomerase 2-alpha (Homo sapiens) (UniProt P11388). Nature of the test: Inhibition of full-length human recombinant topoisomerase 2-alpha mediated relaxation and cleavage of supercoiled pBR322 plasmid DNA to linear DNA by ethidium bromide staining based gel electrophoresis assay. The method in brief: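 Recombinant full-length human topoisomerase IIα with supercoiled pBR322 DNA at 37 °C. Components mixed on ice before drug addition. Complexes trapped with SDS; products run on ethidium bromide gels. Linear DNA identified against a HindIII-linearized marker; repeated on three days.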

Test [9] shares this target. Description: Inhibition of full-length human recombinant topoisomerase 2-alpha-mediated decatenation activity of kDNA at >10 uM by ethidium bromide based gel-assay.
In test [10] the test system is K562. Description: Induction of apoptosis in human K562 cells assessed as decrease in proportion of viable cells at 1 uM after 24 to 48 hrs by annexin V-FITC/propidium iodide staining based two-color fluorescence flow cytometry. It is filed as functional, cell-based. Put shortly: as §1
The nature of test [11]: Cytotoxicity against etoposide-resistant human K/VP.5 cells assessed as cell growth inhibition after 72 hrs by MTS assay. The following applies: K/VP.5, 72 h. The class given is functional, cell-based. The method in brief:
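K/VP.5 cells are a K562-derived subline, 26-fold etoposide-resistant, with decreased topoisomerase IIα mRNA and protein. Cells were grown in suspension in αMEM with 10% fetal calf serum. Drugs were given from DMSO stocks, with final DMSO typically 0.4% or less. Read-out was MTS absorbance after 72 h. Typically nine concentrations were run in duplicate on two days. IC50 came from a four-parameter logistic fit.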

For test [12], the system named is CHO. Description: Induction of apoptosis in CHO cells assessed as increase in sub-G0/G1 cell population at 1 uM after 49 hrs by propidium iodide staining based flow cytometry. The class given is functional. The note with it: Cricetulus griseus. Put shortly:
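CHO cells grown to confluence in α-MEM/10% FCS, serum-starved 48 h (0% FCS), then seeded at 2 × 10^5 cells/mL and repleted with 10% FCS. Continuously treated from repletion with 1 µM compound (10 µM etoposide, DMSO control) for various times. Propidium iodide DNA staining, flow cytometric phase distribution including sub-G0/G1.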

In test [13] the target is DNA topoisomerase 2-alpha (Homo sapiens) (UniProt P11388). Nature of the test: Inhibition of full-length human recombinant topoisomerase 2-alpha-mediated decatenation activity of kDNA by ethidium bromide based gel-assay.
For test [14], the system named is K562. Description: Induction of apoptosis in human K562 cells assessed as increase in proportion of apoptotic and apoptotic/necrotic cells at 10 uM after 24 to 48 hrs by annexin V-FITC/propidium iodide staining based two-color fluorescence flow cytometry. The class given is functional, cell-based.
Test [15] has as its system CHO. Nature of the test: Induction of apoptosis in CHO cells assessed as increase in sub-G0/G1 cell population at 10 uM after 49 hrs by propidium iodide staining based flow cytometry (Rvb <2%). The class given is functional, Cricetulus griseus.
The test system of test [16] is K562. Description: Induction of apoptosis in human K562 cells assessed as decrease in proportion of viable cells at 10 uM after 24 to 48 hrs by annexin V-FITC/propidium iodide staining based two-color fluorescence flow cytometry. The class given is functional, cell-based.
The subject of test [17] is CHO. Nature of the test: Induction of cell cycle arrest in CHO cells assessed as accumulation at G2/M phase at 10 uM after 21 hrs by propidium iodide staining based flow cytometry. The class given is functional. The note with it: Cricetulus griseus.

DNA topoisomerase 2-alpha (Homo sapiens), sequence (P11388 whole entry): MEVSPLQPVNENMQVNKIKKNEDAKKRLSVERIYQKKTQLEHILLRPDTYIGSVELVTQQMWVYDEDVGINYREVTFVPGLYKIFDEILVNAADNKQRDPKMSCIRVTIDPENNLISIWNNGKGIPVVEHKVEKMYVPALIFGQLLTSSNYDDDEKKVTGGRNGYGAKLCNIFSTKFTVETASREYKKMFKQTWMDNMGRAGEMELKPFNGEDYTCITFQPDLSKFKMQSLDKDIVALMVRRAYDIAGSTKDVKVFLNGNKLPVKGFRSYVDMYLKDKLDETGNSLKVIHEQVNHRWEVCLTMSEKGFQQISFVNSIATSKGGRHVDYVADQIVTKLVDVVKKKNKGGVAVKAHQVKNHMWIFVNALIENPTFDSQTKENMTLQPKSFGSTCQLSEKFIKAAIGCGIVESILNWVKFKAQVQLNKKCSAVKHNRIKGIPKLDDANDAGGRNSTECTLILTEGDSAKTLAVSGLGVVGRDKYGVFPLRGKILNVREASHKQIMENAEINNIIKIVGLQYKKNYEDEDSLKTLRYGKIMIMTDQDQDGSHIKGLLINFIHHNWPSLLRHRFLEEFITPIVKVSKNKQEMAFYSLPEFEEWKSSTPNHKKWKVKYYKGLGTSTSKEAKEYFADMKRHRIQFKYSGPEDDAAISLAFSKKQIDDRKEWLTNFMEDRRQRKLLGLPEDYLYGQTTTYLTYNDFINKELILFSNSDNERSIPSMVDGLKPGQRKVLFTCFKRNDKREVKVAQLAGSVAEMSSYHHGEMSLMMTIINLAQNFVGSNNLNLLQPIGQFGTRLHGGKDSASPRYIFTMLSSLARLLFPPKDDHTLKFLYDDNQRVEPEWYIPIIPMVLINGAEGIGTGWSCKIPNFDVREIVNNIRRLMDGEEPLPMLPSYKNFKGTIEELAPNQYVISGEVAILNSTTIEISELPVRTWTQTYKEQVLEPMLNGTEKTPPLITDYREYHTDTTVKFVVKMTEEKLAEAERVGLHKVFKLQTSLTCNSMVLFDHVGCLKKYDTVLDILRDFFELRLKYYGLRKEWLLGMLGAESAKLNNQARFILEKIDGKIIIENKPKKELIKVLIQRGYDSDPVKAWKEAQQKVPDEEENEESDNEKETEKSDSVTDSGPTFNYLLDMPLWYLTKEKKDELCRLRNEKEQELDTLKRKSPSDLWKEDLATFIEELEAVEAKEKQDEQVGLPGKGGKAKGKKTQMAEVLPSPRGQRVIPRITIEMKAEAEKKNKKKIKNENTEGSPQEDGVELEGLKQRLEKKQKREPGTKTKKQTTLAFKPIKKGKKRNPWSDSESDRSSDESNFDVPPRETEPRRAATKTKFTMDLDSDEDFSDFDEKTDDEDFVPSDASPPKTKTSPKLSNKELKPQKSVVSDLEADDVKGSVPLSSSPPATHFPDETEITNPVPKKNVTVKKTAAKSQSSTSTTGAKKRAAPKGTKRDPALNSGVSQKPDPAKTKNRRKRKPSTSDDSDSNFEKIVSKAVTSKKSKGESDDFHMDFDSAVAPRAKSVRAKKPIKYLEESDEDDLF

Usually IC50 stands for the concentration at which inhibition is half-maximal. In the case of `COc1cc([C@@H]2c3cc4c(cc3[C@@H](NC(=O)CN3CCN(CCCCCCCCN5CCN(CC(=O)N[C@@H]6c7cc8c(cc7[C@@H](c7cc(OC)c(O)c(OC)c7)[C@H]7C(=O)OC[C@@H]76)OCO8)CC5)CC3)[C@H]3COC(=O)[C@H]23)OCO4)cc(OC)c1O`, the “Ratio IC50” value in the test with K562 [1] was 7.4. For the same compound, the “Inhibition (qualitative activity call)” value in test [2] was “Active”. Moreover, the outcome with CHO [3], in the test with K562 [4], with K562 [7], in the test on K562 [10] and in the test on CHO [12] was Active. In addition, the Activity result in the test with K562 [5] was “tde”. Also, the IC50 in the test on K562 [6] was found to be 16 nM; in [11], 115 nM. Besides, in [8], the “Effect on topoisomerase 2-alpha DNA cleavage (qualitative)” value (from here on “Effect”) was “Dose-dependent effect”. Also, the “Inhibition of decatenation activity (qualitative)” value (“Inhibition … (qualitative)” below) in [9] is “Active”.
In the case of `COc1cc([C@@H]2c3cc4c(cc3[C@@H](NC(=O)CN3CCN(CCCCCCCCN5CCNCC5)CC3)[C@H]3COC(=O)[C@H]23)OCO4)cc(OC)c1O`, the “Ratio IC50” value in the test on K562 [1] was 5.4. For the same compound, the outcome in the test with K562 [4] was Active. Further, the IC50 in the test on K562 [6] was 103 nM; in test [11] it was 556 nM. In addition, in test [8], the “Effect” value was “Dose-dependent effect”. The “Inhibition … (qualitative)” value in test [9] was “Active”.
Regarding `COc1cc([C@@H]2c3cc4c(cc3[C@@H](NC(=O)CN3CCN(CCCCCCCCCCCCN5CCN(CC(=O)N[C@@H]6c7cc8c(cc7[C@@H](c7cc(OC)c(O)c(OC)c7)[C@H]7C(=O)OC[C@@H]76)OCO8)CC5)CC3)[C@H]3COC(=O)[C@H]23)OCO4)cc(OC)c1O`, the “Ratio IC50” value in the test on K562 [1] was 8.2. In test [2], the “Inhibition (qualitative activity call)” value is “Active”. Further, the IC50 with K562 [6] amounted to 67 nM; in test [11], 549 nM. The “Effect” value in test [8] is “Dose-dependent effect”. Besides, the “Inhibition … (qualitative)” value in test [9] was “Active”.
Take `COc1cc([C@@H]2c3cc4c(cc3[C@@H](NC(=O)CN3CCN(CCCN5CCNCC5)CC3)[C@H]3COC(=O)[C@H]23)OCO4)cc(OC)c1O`: the “Ratio IC50” value with K562 [1] is recorded as 10.5. The result in the test with K562 [4] was Active. Besides, the IC50 in the test on K562 [6] was 1270 nM; in [11], 13300 nM. In addition, the “Effect” value in [8] was “Dose-dependent effect”. Further, the inhibition result in test [13] is “Active”.
In the case of `COc1cc([C@@H]2c3cc4c(cc3[C@@H](O[C@@H]3O[C@@H]5CO[C@@H](C)O[C@H]5[C@H](O)[C@H]3O)[C@H]3COC(=O)[C@H]23)OCO4)cc(OC)c1O` [ETOPOSIDE], the “Ratio IC50” value in the test with K562 [1] is on record as 15.4. Besides, the “Inhibition (qualitative activity call)” value in test [2] was “Active”. Moreover, the result with K562 [14], in the test on K562 [4], in the test on K562 [16] and in the test with CHO [17] was Active. For the same compound, the Activity in the test on CHO [15] turned out to be 39%. In addition, the half-maximal inhibitory concentration (IC50) in the test with K562 [6] amounted to 163 nM; in test [11], 2500 nM. In test [8], the “Effect” value was “Dose-dependent effect”. For the same compound, in test [9], the “Inhibition … (qualitative)” value was “Active”.
Take `COc1cc([C@@H]2c3cc4c(cc3[C@@H](NC(=O)CN3CCN(CCCCCCCCCCN5CCNCC5)CC3)[C@H]3COC(=O)[C@H]23)OCO4)cc(OC)c1O`: the “Ratio IC50” value with K562 [1] amounted to 6. For the same compound, the outcome with K562 [4], in the test on K562 [7], with K562 [10] and with CHO [12] was Active. Also, in the test on K562 [5], the Activity result was “tde”. In addition, the IC50 with K562 [6] amounted to 26 nM; in [11], 156 nM. For the same compound, the “Effect” value in [8] was “Dose-dependent effect”. The “Inhibition … (qualitative)” value in test [9] is “Active”.
